Active and inactive are the calls of the source. No cut-off for these calls is given here.
How the values were obtained:
Dipeptidyl peptidase 1 [1] = target: T1, Dipeptidyl peptidase 1 (Homo sapiens, UniProt P53634); test: Inhibition of cathepsin C in human THP1 cells assessed as inhibition of H-Gly-Phe-AFC cleavage by fluorescence assay; type: cell-based, THP-1
How it was run: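 Cellular CatC activity in human THP1 cells measured as cleavage of fluorogenic substrate H-Gly-Phe-AFC; pIC50 determined.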

Dipeptidyl peptidase 1 [2] = target: T1, Dipeptidyl peptidase 1; test: Inhibition of recombinant human cathepsin C using H-Gly-Arg-AMC as substrate preincubated for 30 mins before substrate addition measured after 60 mins by fluorescence assay
Rattus norvegicus [3] = organism: Rattus norvegicus; test: Toxicity in rat assessed as foci of foaming macrophages in lung; type: organism-based
Cathepsin B = Cathepsin B (Homo sapiens, UniProt P07858); test: Inhibition of Cathepsin B (unknown origin)
Rattus norvegicus [4] = organism: Rattus norvegicus; test: Toxicity in rat assessed as liver vacuolation; type: organism-based; conditions: in vivo
Rattus norvegicus [5] = organism: Rattus norvegicus; test: Toxicity in rat assessed as liver hypertrophy; type: organism-based; conditions: in vivo
[6] = Volume of distribution at steady state in rat; type: ADME, organism-based; conditions: in vivo, read-out: Vdss
[7] = Half life in dog; type: ADME, organism-based, Canis lupus familiaris; conditions: in vivo
Leukotriene B4 receptor [8] = target: T2, Leukotriene B4 receptor (Homo sapiens, UniProt Q9NPC1+Q15722); test: Binding affinity to leukotriene B4 receptor (unknown origin); type: protein assay
Procathepsin L = Procathepsin L (Homo sapiens, UniProt P07711); test: Inhibition of Cathepsin L (unknown origin)
Cathepsin S = Cathepsin S (Homo sapiens, UniProt P25774); test: Inhibition of Cathepsin S (unknown origin)
Leukotriene B4 receptor [9] = target: T2, Leukotriene B4 receptor; test: Binding affinity to leukotriene B4 receptor (unknown origin) at 10 uM; type: protein assay
How it was run: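 Screened at 10 μM in a human LTB4 binding assay within a panel of over 170 assays; percent inhibition reported.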

[10] = Dissociation constant, pKa of the compound; type: physicochemical
[11] = Clearance in rat; type: ADME, organism-based; conditions: in vivo
Rattus norvegicus [12] = organism: Rattus norvegicus; test: Toxicity in rat assessed as liver cholangitis; type: organism-based; conditions: in vivo
[13] = Bioavailability in mouse; type: ADME, organism-based; conditions: in vivo
[14] = Bioavailability in dog; type: ADME, organism-based, Canis lupus familiaris; conditions: in vivo
[15] = Induction of phospholipid accumulation in rat hepatoma cells; type: cell-based
Cathepsin K = target: T3, Cathepsin K (Homo sapiens, UniProt P43235); test: (§1) Inhibition of Cathepsin K (unknown origin)
T3 sequence (P43235 whole entry): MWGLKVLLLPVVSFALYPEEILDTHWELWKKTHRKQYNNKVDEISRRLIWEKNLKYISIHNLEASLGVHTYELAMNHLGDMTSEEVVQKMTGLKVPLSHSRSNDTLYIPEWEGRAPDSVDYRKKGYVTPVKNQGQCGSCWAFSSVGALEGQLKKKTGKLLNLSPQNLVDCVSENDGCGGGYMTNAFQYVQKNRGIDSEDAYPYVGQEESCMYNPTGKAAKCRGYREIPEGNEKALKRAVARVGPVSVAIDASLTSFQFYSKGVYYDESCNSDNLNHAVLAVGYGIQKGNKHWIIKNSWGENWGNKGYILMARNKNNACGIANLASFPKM

[16] = Intrinsic clearance in human microsomes; type: ADME, Microsome
How it was run: (§2)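 Intrinsic clearance (Clint) determined in human liver microsome and rat hepatocyte preparations.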

[17] = Clearance in mouse; type: ADME, organism-based; conditions: in vivo
[18] = Volume of distribution at steady state in mouse; type: ADME, organism-based; conditions: in vivo, read-out: Vdss
[19] = target: Voltage-gated inwardly rectifying potassium channel KCNH2 (Homo sapiens, UniProt Q12809); test: Inhibition of human ERG by electrophysiology assay
[20] = Half life in mouse; type: ADME, organism-based; conditions: in vivo
[21] = Clearance in dog; type: ADME, organism-based, Canis lupus familiaris; conditions: in vivo
[22] = Lipophilicity, log D of the compound; type: physicochemical; conditions: octanol/water
[23] = Half life in rat; type: ADME, organism-based; conditions: in vivo
[24] = Intrinsic clearance in rat hepatocytes assessed per million cells; type: ADME, cell-based, Hepatocyte; conditions: read-out: CLH; how it was run: as §2
[25] = Bioavailability in rat; type: ADME, organism-based; conditions: in vivo
[26] = Volume of distribution at steady state in dog; type: ADME, organism-based, Canis lupus familiaris; conditions: in vivo, read-out: Vdss
[27] = target: T4, Cathepsin K (Homo sapiens) (UniProt P43235); test: Inhibition of Cathepsin K (unknown origin) at 10 uM
T4 sequence (whole entry): T3 sequence (P43235 whole entry)

Hepatocyte [28] = test: Metabolic stability in rat hepatocytes assessed per compound oxidation by LC-MS/MS analysis; type: ADME, cell-based
Hepatocyte [29] = test: Metabolic stability in human hepatocytes assessed per compound oxidation by LC-MS/MS analysis; type: ADME, cell-based
Plasma [30] = test: Stability in rat plasma; type: ADME, cell-free
Plasma [31] = test: Stability in human plasma; type: ADME, cell-free
[32] = target: T4, Cathepsin K (Homo sapiens); test: as §1

Procathepsin L, sequence (P07711 whole entry): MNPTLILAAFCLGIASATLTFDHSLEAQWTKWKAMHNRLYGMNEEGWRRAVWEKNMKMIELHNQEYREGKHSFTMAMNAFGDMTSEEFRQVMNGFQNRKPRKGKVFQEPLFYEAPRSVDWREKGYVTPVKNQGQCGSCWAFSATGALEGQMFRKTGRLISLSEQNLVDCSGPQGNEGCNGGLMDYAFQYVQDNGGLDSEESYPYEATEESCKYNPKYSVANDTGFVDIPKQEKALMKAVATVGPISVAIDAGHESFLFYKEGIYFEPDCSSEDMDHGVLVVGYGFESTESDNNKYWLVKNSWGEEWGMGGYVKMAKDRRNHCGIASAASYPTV
T1 sequence (P53634 25-134 limits assumed): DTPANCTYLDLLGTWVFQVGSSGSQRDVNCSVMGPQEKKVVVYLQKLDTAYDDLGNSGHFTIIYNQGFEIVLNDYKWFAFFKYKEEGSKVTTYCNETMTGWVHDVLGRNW
T1 sequence (P53634 231-394 limits assumed): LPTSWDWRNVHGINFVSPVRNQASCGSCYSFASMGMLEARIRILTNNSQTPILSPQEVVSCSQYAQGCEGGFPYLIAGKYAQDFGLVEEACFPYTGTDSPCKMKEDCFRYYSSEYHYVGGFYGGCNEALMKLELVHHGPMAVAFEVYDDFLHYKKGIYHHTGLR
T1 sequence (P53634 395-463 limits assumed): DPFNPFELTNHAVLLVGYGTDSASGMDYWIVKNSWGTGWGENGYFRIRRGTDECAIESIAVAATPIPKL
Cathepsin S, sequence (P25774 whole entry): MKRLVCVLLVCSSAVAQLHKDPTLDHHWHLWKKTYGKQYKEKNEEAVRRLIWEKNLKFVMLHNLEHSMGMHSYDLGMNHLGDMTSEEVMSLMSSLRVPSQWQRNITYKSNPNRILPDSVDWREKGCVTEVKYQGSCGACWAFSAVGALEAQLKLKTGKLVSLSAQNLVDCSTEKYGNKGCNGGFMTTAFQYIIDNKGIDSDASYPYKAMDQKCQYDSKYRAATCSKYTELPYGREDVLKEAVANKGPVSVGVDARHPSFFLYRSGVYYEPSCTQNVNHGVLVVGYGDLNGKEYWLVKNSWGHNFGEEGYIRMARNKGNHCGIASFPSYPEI
Voltage-gated inwardly rectifying potassium channel KCNH2, sequence (Q12809 whole entry): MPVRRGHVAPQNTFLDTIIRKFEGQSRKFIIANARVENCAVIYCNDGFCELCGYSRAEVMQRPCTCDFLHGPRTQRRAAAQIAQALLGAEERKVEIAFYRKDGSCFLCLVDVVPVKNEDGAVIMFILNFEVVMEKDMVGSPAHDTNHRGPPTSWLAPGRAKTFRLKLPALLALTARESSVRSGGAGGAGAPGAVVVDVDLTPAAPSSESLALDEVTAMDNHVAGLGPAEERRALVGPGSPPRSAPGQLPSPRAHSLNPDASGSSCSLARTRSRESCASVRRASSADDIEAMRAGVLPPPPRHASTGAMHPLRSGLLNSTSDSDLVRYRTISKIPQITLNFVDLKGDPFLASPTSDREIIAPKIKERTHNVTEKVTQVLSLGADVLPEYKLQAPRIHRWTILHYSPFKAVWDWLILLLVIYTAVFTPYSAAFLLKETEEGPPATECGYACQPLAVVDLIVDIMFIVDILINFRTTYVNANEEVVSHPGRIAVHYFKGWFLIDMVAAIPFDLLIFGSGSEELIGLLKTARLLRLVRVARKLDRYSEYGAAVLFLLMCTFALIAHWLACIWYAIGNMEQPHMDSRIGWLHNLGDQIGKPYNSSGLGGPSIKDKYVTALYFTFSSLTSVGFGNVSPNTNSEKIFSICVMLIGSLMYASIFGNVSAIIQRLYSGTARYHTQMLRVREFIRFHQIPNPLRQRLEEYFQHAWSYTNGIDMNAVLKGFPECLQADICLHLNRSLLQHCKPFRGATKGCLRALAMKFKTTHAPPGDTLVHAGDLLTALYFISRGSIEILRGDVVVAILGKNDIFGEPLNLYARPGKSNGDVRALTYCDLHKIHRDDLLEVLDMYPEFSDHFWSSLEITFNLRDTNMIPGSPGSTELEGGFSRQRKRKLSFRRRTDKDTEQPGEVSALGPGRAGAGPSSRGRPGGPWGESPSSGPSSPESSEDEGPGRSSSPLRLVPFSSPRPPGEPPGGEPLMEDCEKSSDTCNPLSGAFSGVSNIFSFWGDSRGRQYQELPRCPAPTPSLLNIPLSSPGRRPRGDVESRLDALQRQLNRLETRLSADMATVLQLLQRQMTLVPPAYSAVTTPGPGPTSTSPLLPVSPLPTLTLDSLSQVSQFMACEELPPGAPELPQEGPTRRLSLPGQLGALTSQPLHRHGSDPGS
T2 sequence (Q15722 whole entry, looked up): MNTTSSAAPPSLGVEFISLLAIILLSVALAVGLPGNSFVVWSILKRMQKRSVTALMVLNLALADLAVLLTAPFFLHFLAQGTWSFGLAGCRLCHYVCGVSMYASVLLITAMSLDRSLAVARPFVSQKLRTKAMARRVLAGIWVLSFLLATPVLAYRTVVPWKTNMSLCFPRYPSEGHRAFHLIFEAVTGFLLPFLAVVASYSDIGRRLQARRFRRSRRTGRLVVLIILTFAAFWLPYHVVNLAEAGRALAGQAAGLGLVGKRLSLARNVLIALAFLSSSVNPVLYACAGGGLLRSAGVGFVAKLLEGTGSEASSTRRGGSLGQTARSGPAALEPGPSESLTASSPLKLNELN
T2 sequence (Q9NPC1 whole entry, looked up): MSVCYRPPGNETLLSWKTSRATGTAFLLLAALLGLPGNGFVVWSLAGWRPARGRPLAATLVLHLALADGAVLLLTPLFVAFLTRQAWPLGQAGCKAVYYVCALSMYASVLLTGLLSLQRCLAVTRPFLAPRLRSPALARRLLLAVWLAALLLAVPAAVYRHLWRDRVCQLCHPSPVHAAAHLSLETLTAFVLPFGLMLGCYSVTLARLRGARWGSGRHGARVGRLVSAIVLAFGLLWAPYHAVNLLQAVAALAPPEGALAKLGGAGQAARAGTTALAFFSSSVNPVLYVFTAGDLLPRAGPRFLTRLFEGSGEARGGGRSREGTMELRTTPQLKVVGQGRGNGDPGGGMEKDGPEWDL

Structure (SMILES) | IC50 (Dipeptidyl peptidase 1 [1]) | IC50 (Dipeptidyl peptidase 1 [2]) | IC50 (Cathepsin B) | IC50 (Procathepsin L) | IC50 (Cathepsin S) | pKa [10] | EC50 [15] | IC50 (Cathepsin K) | microsomal CLint [16] | logD [22] | hepatocyte CLint [24] | IC50 [19] | further results
N#Cc1ccc(-c2ccc(C[C@@H](C#N)NC(=O)C3(N)CCOCC3)cc2)cc1 |  |  | > 10000 nM | > 10000 nM | > 10000 nM | 5.8 | > 100000 nM | > 10000 nM | 3.6 µL/min/mg | 1.9 | 2.9 µL/min/1e6 cells | 26000 nM | Activity (Rattus norvegicus [3]): Non-toxic; Activity (Rattus norvegicus [4]): Non-toxic; Activity (Rattus norvegicus [5]): Non-toxic; Vd [6]: 1.9 L/kg; half-life [7]: 11.6 h; IC50 (Leukotriene B4 receptor [8]): 2000 nM; inhibition (Leukotriene B4 receptor [9]): 69%; clearance [11]: 9 mL/min/kg; Activity (Rattus norvegicus [12]): Non-toxic; bioavailability [13]: 95%; bioavailability [14]: 72%; clearance [17]: 9 mL/min/kg; Vd [18]: 1.6 L/kg; half-life [20]: 2 h; clearance [21]: 2 mL/min/kg; half-life [23]: 3.5 h; bioavailability [25]: 92%; Vd [26]: 1.4 L/kg
N#Cc1ccc(-c2ccc(C[C@@H](C#N)NC(=O)[C@@H]3C[C@@H](O)CCN3)cc2)cc1 | 12.6 nM | 5.01 nM | > 10000 nM | > 10000 nM | > 10000 nM | 7.6 | 75000 nM | 6310 nM | < 3 µL/min/mg | 1.4 | 4 µL/min/1e6 cells | > 33000 nM | 
N#C[C@H](Cc1ccc(-c2ccccc2)cc1)NC(=O)[C@@H]1CCCCN1 | 158 nM |  |  |  |  |  |  |  |  |  | > 150 µL/min/1e6 cells |  | Stability (Hepatocyte [28]): Unstable; Stability (Hepatocyte [29]): Unstable; Stability (Plasma [30]): Stable; Stability (Plasma [31]): Stable
CS(=O)(=O)c1cccc(-c2ccc(C[C@@H](C#N)NC(=O)C3(N)CCOCC3)cc2)c1 | 7.94 nM | 0.794 nM |  |  |  | 6.3 |  |  | < 3 µL/min/mg | 0.8 | < 3 µL/min/1e6 cells | > 33000 nM | inhibition [32]: inactive
N#C[C@H](Cc1ccc(-c2ccccc2)cc1)NC(=O)C1(N)CCOCC1 | 31.6 nM | 2 nM |  |  |  | 5.4 |  |  | > 150 µL/min/mg | 2.3 | > 150 µL/min/1e6 cells | > 33000 nM | inhibition [32]: inactive
N#Cc1ccc(-c2ccc(C[C@@H](C#N)NC(=O)C3(N)CCCCC3)cc2)cc1 | 3.16 nM | 2.51 nM |  |  |  | 7.1 |  |  | 20 µL/min/mg | 2.9 | 15 µL/min/1e6 cells | 9000 nM | 
CN1Cc2cc(-c3ccc(C[C@@H](C#N)NC(=O)[C@@H]4C[C@@H](O)CCN4)cc3)ccc2C1=O | 39.8 nM | 3.98 nM | > 10000 nM | > 10000 nM | > 10000 nM |  | > 120000 nM | 7940 nM | < 4 µL/min/mg | 0.5 | < 4 µL/min/1e6 cells | > 33000 nM | 

Continued, in another order:

IC50 (Dipeptidyl peptidase 1 [1]) | IC50 (Dipeptidyl peptidase 1 [2]) | IC50 (Cathepsin B) | IC50 (Procathepsin L) | IC50 (Cathepsin S) | pKa [10] | EC50 [15] | IC50 (Cathepsin K) | microsomal CLint [16] | logD [22] | hepatocyte CLint [24] | Structure (SMILES) | IC50 [19] | further results
63.1 nM | 2 nM |  |  |  |  |  |  |  |  |  | CC[C@H](N)C(=O)N[C@H](C#N)Cc1ccc(-c2ccccc2)cc1 |  | 
50.1 nM |  |  |  |  | 6.3 |  | 7940 nM | < 3 µL/min/mg | 1.1 | 41 µL/min/1e6 cells | CN1Cc2ccc(-c3ccc(C[C@@H](C#N)NC(=O)C4(N)CCOCC4)cc3)cc2C1=O | > 33000 nM | inhibition [27]: 50%
10 nM | 39.8 nM | > 10000 nM | > 10000 nM | > 10000 nM | 8.4 | 9000 nM | 1000 nM | < 4 µL/min/mg | 2.7 | < 3 µL/min/1e6 cells | N#Cc1ccc(-c2ccc(C[C@@H](C#N)NC(=O)[C@@H]3CCCCN3)cc2)cc1 | 1400 nM | Activity (Rattus norvegicus [3]): Toxic; Activity (Rattus norvegicus [4]): Toxic; Activity (Rattus norvegicus [5]): Toxic; Vd [6]: 5.6 L/kg; clearance [11]: 16 mL/min/kg; Activity (Rattus norvegicus [12]): Toxic; half-life [23]: 4.5 h; bioavailability [25]: 75%
1 nM | 3.98 nM | > 10000 nM | > 10000 nM | > 10000 nM |  |  | 398 nM | 7 µL/min/mg |  | 13 µL/min/1e6 cells | CSc1cc(-c2ccc(C[C@@H](C#N)NC(=O)[C@@H]3CCCCN3)cc2)ccc1C#N | 2700 nM | 
7.94 nM | 25.1 nM | > 10000 nM | > 10000 nM | > 10000 nM | 7.1 |  | 251 nM | < 3 µL/min/mg | 1 | 5 µL/min/1e6 cells | CN1Cc2cc(-c3ccc(C[C@@H](C#N)NC(=O)[C@@H]4CCCCN4)cc3)ccc2C1=O |  | 

Source: ChEMBL document CHEMBL3259727, “Cathepsin C inhibitors: property optimization and identification of a clinical candidate” (J Med Chem, 2014)
